M4 ag – CHRM4 agonism in calcium assay; P08173; hit rate 0.14% among 360,000; CHO-K1 hM4/Gqi5, Fluo-8 calcium fluorescence; vehicle 0%, full acetylcholine response 100%; activation, % at 3 µM;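 active = activation above the run mean over all test wells plus 3 SD, cut at about 32% in these data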;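 note: peak over basal fluorescence ratio per well then scaled between controls; 0% = DMSO wells and 100% = acetylcholine at EC100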
Target sequence (P08173 whole entry, looked up): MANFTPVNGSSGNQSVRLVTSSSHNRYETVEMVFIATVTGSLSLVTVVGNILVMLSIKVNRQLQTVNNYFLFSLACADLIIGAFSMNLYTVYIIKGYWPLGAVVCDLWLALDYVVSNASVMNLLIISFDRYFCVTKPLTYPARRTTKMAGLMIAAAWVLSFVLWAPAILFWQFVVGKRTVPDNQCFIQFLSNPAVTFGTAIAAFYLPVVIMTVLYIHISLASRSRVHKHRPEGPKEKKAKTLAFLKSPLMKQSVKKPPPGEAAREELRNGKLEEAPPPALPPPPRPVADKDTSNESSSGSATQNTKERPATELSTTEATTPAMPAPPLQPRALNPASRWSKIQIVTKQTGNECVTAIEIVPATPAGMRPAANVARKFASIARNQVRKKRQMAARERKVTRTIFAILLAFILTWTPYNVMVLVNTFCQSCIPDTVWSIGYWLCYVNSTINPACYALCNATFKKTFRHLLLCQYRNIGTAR
CHRM5 antagonist – CHRM5 antagonism in calcium assay; P08912; CHO-hM5 cells, Fluo-8 calcium fluorescence, ACh EC80; inhibition, % at 3 µM; hit rate 0.59% among 360,000;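 active = inhibition above a per-plate cutoff, the mean of that plate's test compounds plus 3 SD, cut at about 27% in these data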;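 note: 0% = acetylcholine EC80 with DMSO and 100% = DMSO without agonist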
M5 PAM – potentiates acetylcholine response at human M5 receptor | P08912 | CHO-K1 hM5, Fluo-8 calcium, ACh EC20 PAM; 0% = ACh EC20, 100% = ACh EC100 | activation, % at 3 µM | hit rate 0.3% among 360,000 | AID 624038;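 active = activation above the run cutoff, the mean activation of all test compounds plus 3 SD, cut at about 18% in these data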
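Measured by: Fluo-8 calcium fluorescence; material: human M5 receptor in CHO-K1 cells; schedule: Post-acetylcholine fluorescence recording 140 s; benchmarks: low control EC20 acetylcholine (0%), high control EC100 acetylcholine (100%); read-out: Max/basal fluorescence ratio as % of EC20–EC100 ACh window; compound: single dose, 3 µM nominal final test concentration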
M4 PAM – potentiates acetylcholine response at human M4 receptor | P08173 | AID 624126 | activation, % at 3 µM | CHO-K1 hM4/Gqi5, Fluo-8 calcium fluorescence, ACh EC20; 0% = ACh EC20, 100% = maximal ACh | hit rate 0.4% among 360,000;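 active = activation above its plate's cutoff, the mean activation of sample wells plus 3 SD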
M5 ag – agonists of human muscarinic M5 receptor (CHRM5). P08912. hit rate 0.19% among 360,000. activation, % at 3 µM. CHO-K1 hM5 cells, Fluo-8 calcium fluorescence; 0% DMSO wells, 100% maximal acetylcholine response;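 active = activation above the run's mean over test compounds plus 3 SD, cut at about 23% in these data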;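 note: signal is peak over basal fluorescence ratio across the kinetic read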
CHRM4 antagonist – CHRM4 antagonism in calcium assay. P08173. CHO-hM4 cells, ACh EC80, Fluo-8 calcium fluorescence. inhibition, % at 3 µM. hit rate 0.73% among 360,000. AID 624125;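 active = inhibition above its plate's cutoff, the mean inhibition of sample wells plus 3 SD, cut at about 27% in these data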;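 note: 0% = acetylcholine EC80 with DMSO and 100% = DMSO without agonist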
The depositor's hits bear a star. Rows were chosen to be rich in hits. Some 1.8% of all compounds tested hit in one or more screens of this group.

SMILES	M4 ag	CHRM5 antagonist	M5 PAM	M4 PAM	M5 ag	CHRM4 antagonist
CCN(CC(=O)Nc1ccccc1C(F)(F)F)C(=O)CSCC(=O)Nc1cc(C)on1	0.4	-6.6	7.2	22.8*	-1.8	-7.7
O=C(C=Cc1ccccn1)c1ccccc1O	2.0	6.8	9.9	1.1	5.6	0.8
CC(OC(=O)c1cc(S(=O)(=O)N2CCOCC2)ccc1Br)C(=O)N1CCOCC1 (stereo unspecified)	1.2	4.0	-1.5	1.7	3.5	-1.8
COc1ccc(C(=O)c2sc(Nc3ccccc3)c(C(=O)Nc3ccc(OC)c(OC)c3)c2N)cc1	2.4	16.8	-5.9	1.0	-1.2	-11.1
COc1ccc(CCC(=O)NNC(=S)Nc2cccc(C(C)=O)c2)cc1	0.3	-7.2	2.4	15.4	-0.7	-6.5
CCCCCC[N+](C)(C)CCSSCC[N+](C)(C)CCCCCC	0.4	8.8	2.1	4.4	-5.4	-4.9
CN(CCCN1CCCCC1)C(=O)c1cc(COc2ccc(F)cc2F)on1	0.2	16.2	-5.1	-15.3	-8.3	35.8*
CCOc1ccccc1NC(=O)COC(=O)Cc1cccs1	-2.7	-13.1	6.2	-15.5	-1.6	99.5*
CCOC(=O)c1cnc2cc(F)c(F)cc2c1N1CCN(C)CC1	0.4	6.0	1.0	8.0	-3.9	-10.6
Nc1ccc(O)c(-c2nc3ccccc3s2)c1	0.3	5.5	-4.2	-1.8	-1.2	4.2
O=C(O)C(Cc1c[nH]c2ccccc12)NS(=O)(=O)c1ccc(F)cc1 (stereo unspecified)	1.4	-6.6	0.2	-5.5	1.1	2.3
Cc1ccc(NC(=O)c2cnc(N3CCN(c4ccccn4)CC3)c3ccccc23)c(Br)c1	11.7	14.2	-14.7	-21.0	2.5	30.3*
COCC(C)NS(=O)(=O)c1ccc(NC(=O)c2ccccn2)cc1 (stereo unspecified)	1.5	30.2*	-17.8	-6.3	-3.0	-8.5
O=C(c1cccc(Cl)c1)N1CCCC(C(=O)N2CCCCCC2)C1 (stereo unspecified)	0.3	6.2	-5.5	-10.0	-5.7	9.6
CS(=O)(=O)NCCNc1ccc(Cl)cc1[N+](=O)[O-]	12.6	9.4	-13.3	-12.2	3.2	5.5
COc1ccc(OC)c(S(=O)(=O)N2CCCC(C)C2)c1 (stereo unspecified)	0.3	-10.2	9.5	28.4*	-1.8	-5.8
O=C(Oc1coc(CSc2ncccn2)cc1=O)c1ccc(Br)o1	1.0	10.6	-3.5	11.9	-2.3	-3.4
COc1ccc(NC(=O)C(C)Oc2ccc(/C(C)=N\O)cc2)cc1 (stereo unspecified)	8.9	-2.4	-17.6	-1.0	27.2*	-12.8
CC1CCN(c2c(NCC3CCC(C(=O)N4CCCCC4)CC3)c(=O)c2=O)CC1 (stereo unspecified)	2.4	-1.0	-12.4	-9.3	-0.8	-1.0
NC(=O)c1ccc(NC(=O)COC(=O)CC(NC(=O)c2ccccc2Cl)c2ccccc2)cc1 (stereo unspecified)	5.0	-4.7	-11.3	-4.5	-0.5	-5.1
CCSc1ccc([C@@H]2[C@H]3C(=O)N(C)C(=O)[C@H]3[C@]3(C(=O)OC)CCCCN23)cc1OC	3.5	7.3	-1.8	-3.4	-4.5	1.4
CC[N+]1(C)CCC(=C2c3ccccc3CC(=O)c3sccc32)CC1 (stereo unspecified)	0.5	98.8*	-17.4	-28.9	-7.4	99.2*
Cc1csc(=O)n1CCC(=O)OCC(=O)NCc1ccc(F)cc1	0.4	-1.7	2.2	4.7	1.7	8.0
O=C(COc1cc2oc(=O)c3c(c2cc1Cl)CCC3)NCCN1CCOCC1	-0.1	17.3	-4.2	0.1	-3.7	3.7
COc1ccc(C)cc1NC(=O)CN1C(=O)COc2ccc(C)cc21	1.1	-14.0	21.6*	4.2	4.9	-10.8
SMILES	M4 ag	CHRM5 antagonist	M5 PAM	M4 PAM	M5 ag	CHRM4 antagonist
N#Cc1cccc(NC(=O)c2cc(C3CCCCN3S(=O)(=O)c3ccccc3)on2)c1 (stereo unspecified)	5.7	-0.4	-5.3	-5.4	-0.1	-5.0
CCCCC(CC)CN=C(N)NC(N)=NCCCCCCN=C(N)NC(N)=NCC(CC)CCCC (stereo unspecified)	39.9*	13.3	-18.4	-21.1	-2.0	82.5*
Cc1nnc2ccc(-c3ccc(NS(=O)(=O)c4ccc(F)cc4F)cc3)nn12	1.7	-4.0	5.4	3.0	5.5	4.6
O=C(NC(NC(=S)Nc1ccccc1)C(Cl)(Cl)Cl)c1cccc(Cl)c1 (stereo unspecified)	12.5	44.4*	-10.1	-5.0	7.4	8.7
O=C1/C(=C/c2ccc(F)c(F)c2)CSc2sccc21	-0.8	-5.5	-0.4	37.2*	-7.2	-4.3
CCCCNC(=O)C1(C)CCN1C(=O)c1ccc(C)c(F)c1 (stereo unspecified)	0.8	-1.0	-2.3	6.3	-0.8	-12.9
C=CCNC(=O)c1oc2ccc(S(=O)(=O)N3CCC4(CC3)OCCO4)cc2c1C	3.3	-11.5	-1.1	4.2	1.0	-3.3
COC(=O)c1c(C)[nH]c(C(=O)C(C)OC(=O)c2c(C)noc2C)c1C (stereo unspecified)	4.4	11.0	-2.4	2.2	4.0	-4.6
CCOC(=O)C1CCCN(C(=O)Cn2nc(C)c3c(C)n(-c4ccccc4)nc3c2=O)C1 (stereo unspecified)	1.1	2.3	12.6	17.5*	-2.4	0.4
O=C(Nc1ccccc1)c1ccc(CN2CCC(Cc3ccccc3)CC2)cc1	2.4	9.9	-13.2	-16.4	-8.3	32.2*
Cn1c(=O)c(=O)n(C)c2cc([N+](=O)[O-])c(N3CCOCC3)cc21	0.5	15.5	-0.6	2.1	3.5	-5.2
CCCCNc1c(-c2ccc(OC)c(SC(C)CC)c2)nc2ccc(Cl)cn12 (stereo unspecified)	5.3	9.4	-7.6	-3.9	-4.7	5.3
Nc1cc(=O)[nH]c(SCc2ccc(Cl)cc2Cl)n1	11.5	30.2*	-14.4	-5.1	10.8	8.7
CC(=O)Nc1ccc(Nc2ncnc3c2cnn3-c2cccc(C)c2)cc1	0.1	-3.5	4.0	4.9	0.0	0.3
CCOC(=O)C1=CC[C@@H](c2ccccc2)N(S(=O)(=O)c2ccc(C)cc2)[C@H]1C#N	6.6	2.7	4.2	-5.8	2.3	31.5*
CCNc1nc(=S)nc(NC(C)C)[nH]1	0.1	-8.2	18.1*	10.6	2.1	-2.1
COc1ccc(C(c2nnnn2C2CCCCC2)N2CCN(C/C=C/c3ccccc3)CC2)cc1 (stereo unspecified)	1.3	58.3*	-22.3	-16.3	-7.3	30.8*
CCCc1nc(NC(=O)c2ccccc2)nc(NC(=O)c2ccccc2)n1	7.6	9.5	-2.4	-8.9	0.6	-6.8
